A word on the Ki: it is the dissociation constant of the complex between target and ligand, obtained from inhibition or displacement. Read a low Ki as a stronger hold on the target. The EC50 is the concentration that produces a half-maximal response.

In data set [1] the target is T1, Cannabinoid receptor 1 (Homo sapiens, UniProt P21554). The experiment in a line: Displacement of [3H]CP55940 from human CB1 receptor expressed in CHO cell membranes. The data set is classed as cell-based. For orientation: Loss of bound radioactivity is the signal in a displacement assay; it reports binding, not function.
T1 sequence (P21554 whole entry): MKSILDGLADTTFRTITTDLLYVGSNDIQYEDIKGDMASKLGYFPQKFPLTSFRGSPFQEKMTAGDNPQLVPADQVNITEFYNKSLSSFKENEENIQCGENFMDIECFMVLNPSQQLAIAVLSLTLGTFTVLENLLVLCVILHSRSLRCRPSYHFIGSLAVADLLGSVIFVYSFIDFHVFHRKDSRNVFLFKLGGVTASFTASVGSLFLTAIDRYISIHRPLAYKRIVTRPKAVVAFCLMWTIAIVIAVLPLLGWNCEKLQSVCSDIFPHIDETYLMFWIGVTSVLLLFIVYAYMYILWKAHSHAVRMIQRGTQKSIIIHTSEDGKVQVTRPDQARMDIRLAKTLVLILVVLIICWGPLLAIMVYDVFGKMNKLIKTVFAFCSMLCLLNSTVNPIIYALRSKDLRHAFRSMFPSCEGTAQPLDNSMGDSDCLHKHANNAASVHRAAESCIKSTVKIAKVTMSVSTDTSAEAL
The target in the next data set is Cannabinoid receptor 2 (Homo sapiens, UniProt P34972). The experiment in a line: Displacement of [3H]CP55940 from human CB2 receptor expressed in CHO cell membranes.
Cannabinoid receptor 2, sequence (P34972 whole entry): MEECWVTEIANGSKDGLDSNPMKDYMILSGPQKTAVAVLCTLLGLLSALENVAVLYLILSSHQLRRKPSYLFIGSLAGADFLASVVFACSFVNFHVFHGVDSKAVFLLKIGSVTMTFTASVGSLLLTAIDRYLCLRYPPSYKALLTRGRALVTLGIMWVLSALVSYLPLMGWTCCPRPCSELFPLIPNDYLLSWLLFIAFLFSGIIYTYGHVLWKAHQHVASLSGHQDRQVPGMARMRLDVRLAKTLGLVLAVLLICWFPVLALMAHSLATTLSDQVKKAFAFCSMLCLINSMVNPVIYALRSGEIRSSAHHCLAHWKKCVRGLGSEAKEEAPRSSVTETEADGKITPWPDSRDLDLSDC
A further data set is filed under the species Homo sapiens. Kind of data set: Selectivity ratio of Ki for human CB2 receptor to Ki for human CB1 receptor. In short, it runs like this:
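Ki values from displacement of [³H]CP55940 in membranes of CHO cells overexpressing human CB1 or human CB2; ratio taken as Ki(CB2)/Ki(CB1). Binding was run only on compounds with apparent Ke <50 nM in the CB1 calcium assay.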

The subject of a further data set is MDCK. The experiment in a line: Permeability across apical to basolateral side of MDCK cell BBB penetration model expressing human mdr1 at 10 uM incubated for 1 hr by mass spectrometric analysis. The data set is classed as ADME, cell-based, Canis lupus familiaris. The following applies: dog. In short, it runs like this:
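MDCK cells transfected with human MDR1 grown 4 days to confluence on Transwell-type filters in DMEM/F12 with 10% FBS and antibiotics. Compound added apically at 10 µM in HBSS with 25 mM glucose, HEPES pH 7.4; 1 h at 37 °C; apical and basal samples quantified by LC–MS/MS (MRM); percent apical-to-basal transport.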

Another data set concerns Liver. The experiment in a line: Stability of compound in human liver S9 fractions assessed as compound remaining at 10 uM incubated for 60 mins by mass spectrometric analysis. It counts as ADME, subcellular, Liver S9 fraction. The following applies: s9, 1 h. The gist of the method:
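Mixed-gender pooled human hepatic S9 at 1 mg/mL; compound at 10 µM final in 50 mM potassium phosphate pH 7.4, 3 mM MgCl2 with NADPH regenerating system (1 mM NADP, 5 mM glucose-6-phosphate, 1 unit/mL G6PDH); triplicates, 60 min; quenched with 3 volumes acetonitrile; LC–MS quantified against matrix standard curves; percent parent remaining.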

Data set [2] in a line: Permeability of compound across apical to basal compartment in PBS at pH 7.4 at 10 uM after 4 hrs by PAMPA. It counts as ADME. The following applies: pH 7.4, 4 h. In short, it runs like this:
(§1)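 PAMPA kit per manufacturer; compound at 10 µM final added to the apical compartment in PBS at pH 5.5 or 7.4; incubated 4 h at room temperature; both compartments sampled and measured by LC–MS; percent apical-to-basal transport, mean of 3.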
Background: In PAMPA a lipid-coated filter parts donor from acceptor wells.

A short description of data set [3]: Permeability of compound across apical to basal compartment in PBS at pH 5.5 at 10 uM after 4 hrs by PAMPA. The following applies: pH 5.5, 4 h. It counts as ADME. In short, it runs like this: as §1
Data set [4] addresses T1, Cannabinoid receptor 1. The experiment in a line: Inverse agonist activity at human CB1 receptor expressed in CHO cells assessed as increase in intracellular calcium mobilization after 90 secs by Calcein-4 AM-staining based FLIPR assay. It counts as functional, cell-based.
Data set [5] in a line: Drug uptake in Sprague-Dawley rat brain at 10 mg/kg, po after 4 hrs by LC-MS/MS analysis. It counts as ADME, organism-based. The following applies: read-out: Drug uptake. The gist of the method:
(§2)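 Male Sprague Dawley rats (10 weeks on arrival, acclimated; 12 weeks at dosing, n=3) given a single oral gavage bolus of 10 mg/kg in 90% corn oil/10% DMSO. Sacrificed 4 h post-dose; brain and plasma collected; parent compound quantified by LC–MS/MS; mean and SD reported.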

Data set [6] in a line: Plasma concentration in Sprague-Dawley rat at 10 mg/kg, po after 4 hrs by LC-MS/MS analysis. It counts as ADME, organism-based. The gist of the method:
as §2

A short description of data set [7]: Ratio of drug level in Sprague-Dawley rat brain to plasma at 10 mg/kg, po after 4 hrs by LC-MS/MS analysis. It counts as ADME, organism-based. The gist of the method:
as §2

Data set [8] has as its target T1, Cannabinoid receptor 1. The following applies: CHO-K1.
Data set [9] is described as follows: Ratio of drug level in Sprague-Dawley rat brain to plasma at 10 mg/kg, ip. The data set is classed as ADME, organism-based. The following applies: read-out: BPR.

`CCCCC(=O)N1CCC(NC(=O)c2nn(-c3ccc(Cl)cc3Cl)c(-c3ccc(Cl)cc3)c2C)CC1`: the Ki on Cannabinoid receptor 1 [1] stood at 14.5 nM; at Cannabinoid receptor 2, 1780 nM. In the data set listed under Homo sapiens, the Ratio Ki came to 123. Further, the permeability in the data set with MDCK is on record as below 1%; in [2], 1.8%; in data set [3], 1.1%. In addition, the Stability in the data set on Liver is 72%.
`CCCOC(=O)N1CCC(NC(=O)c2nn(-c3ccc(Cl)cc3Cl)c(-c3ccc(Cl)cc3)c2C)CC1`: the inhibition constant (Ki) on Cannabinoid receptor 1 [1] was determined as 8.82 nM; at Cannabinoid receptor 2, 1540 nM. Moreover, the Ratio Ki in the data set listed under Homo sapiens was 175. The EC50 on Cannabinoid receptor 1 [4] was 20 nM. The values for the permeability (in the data set on MDCK; in [2]; in data set [3]) were below 1%, 1.9% and 1.4%, respectively. In the data set on Liver, the Stability is listed as 66%. In addition, the concentration at 4 h was determined as 69 ng/g in data set [5] and 455 ng/mL in data set [6]. For the same compound, in [7], the BPR is on record as 15%.
As for `Cc1c(C(=O)NC2CCN(S(=O)(=O)CC(C)C)CC2)nn(-c2ccc(Cl)cc2Cl)c1-c1ccc(Cl)cc1`, the inhibitory constant (Ki) on Cannabinoid receptor 1 [1] amounted to 43.5 nM; on Cannabinoid receptor 2 it was 6210 nM. In addition, in the data set listed under Homo sapiens, the Ratio Ki came out at 143. Also, the permeability in the data set with MDCK is reported as below 1%; in data set [2] it was 0.2%; in [3] it was 0.1%. Besides, the Stability in the data set with Liver is above 90%.
The compound `CCCCOC(=O)N1CCC(NC(=O)c2nn(-c3ccc(Cl)cc3Cl)c(-c3ccc(Cl)cc3)c2C)CC1` gave a Ke on Cannabinoid receptor 1 [8] of 88 nM.
`Cc1c(C(=O)NC2CCN(C(=O)CC(C)C)CC2)nn(-c2ccc(Cl)cc2Cl)c1-c1ccc(Cl)cc1`: the inhibition constant Ki is 28.9 nM at Cannabinoid receptor 1 [1] and 1810 nM on Cannabinoid receptor 2. Further, the Ratio Ki in the data set listed under Homo sapiens is 63. The permeability with MDCK was 1%; in data set [2], 3.6%; in [3], 3.3%. Further, in the data set with Liver, the Stability is recorded as 72%.
In the data set on MDCK, `Cn1c(=O)c2c(ncn2C)n(C)c1=O` [CAFFEINE] yielded a permeability of 80%.
As for `Cc1c(C(=O)NC2CCN(S(=O)(=O)CCC(F)(F)F)CC2)nn(-c2ccc(Cl)cc2Cl)c1-c1ccc(Cl)cc1`, the Ki on Cannabinoid receptor 1 [1] worked out at 9.6 nM; at Cannabinoid receptor 2, 4720 nM. The Ratio Ki in the data set listed under Homo sapiens was found to be 492. The permeability with MDCK is listed as below 1%; in [2], 0.1%; in data set [3], 0.1%. The Stability in the data set on Liver is above 90%.
On to `Cc1c(C(=O)NC2CCN(C(=O)OC(C)(C)C)CC2)nn(-c2ccc(Cl)cc2Cl)c1-c1ccc(Cl)cc1`, for which the Kp in [9] was below 0.04.
In the case of `Cc1c(C(=O)NC2CCN(C(=O)C3CCCC3)CC2)nn(-c2ccc(Cl)cc2Cl)c1-c1ccc(Cl)cc1`, the inhibition constant (Ki) on Cannabinoid receptor 1 [1] was 9.2 nM; on Cannabinoid receptor 2, 2500 nM. For the same compound, in the data set filed under Homo sapiens, the Ratio Ki worked out at 271. Also, the permeability in the data set with MDCK is on record as below 1%; in data set [2] it was 0.2%; in [3] it was 0.2%. Further, the Stability in the data set on Liver stood at 62%.
For `Cc1c(C(=O)NC2CCN(C(=O)OC(C)C)CC2)nn(-c2ccc(Cl)cc2Cl)c1-c1ccc(Cl)cc1`, the values for the Ki on Cannabinoid receptor 1 [1] and on Cannabinoid receptor 2 were 6.4 nM and 1930 nM, respectively. Besides, in the data set listed under Homo sapiens, the Ratio Ki came out at 301. Further, the permeability in the data set on MDCK was below 1%; in [2] it was 0.1%; in data set [3], 0%. For the same compound, the Stability in the data set on Liver was determined as 82%.
In the case of `Cc1c(C(=O)NC2CCN(C(=O)c3ccccc3)CC2)nn(-c2ccc(Cl)cc2Cl)c1-c1ccc(Cl)cc1`, the inhibition constant Ki was 7.5 nM on Cannabinoid receptor 1 [1] and 1730 nM on Cannabinoid receptor 2. Besides, the Ratio Ki in the data set listed under Homo sapiens turned out to be 230. The figures for the permeability (in the data set on MDCK; in data set [2]; in data set [3]) were below 1%, 0.2% and 0.3%, respectively. In addition, the Stability in the data set with Liver was above 90%.
As for `Cc1c(C(=O)N2CCC(NC(=O)NC(C)(C)C)(c3ccccc3)CC2)nn(-c2ccc(Cl)cc2Cl)c1-c1ccc(Cl)cc1`, the Kp in data set [9] is below 0.04.
Regarding `CCS(=O)(=O)N1CCC(NC(=O)c2nn(-c3ccc(Cl)cc3Cl)c(-c3ccc(Cl)cc3)c2C)CC1`, the Ki at Cannabinoid receptor 1 [1] amounted to 44.4 nM; at Cannabinoid receptor 2 it was 4410 nM. In addition, the Ratio Ki in the data set filed under Homo sapiens was determined as 99. Besides, the permeability is below 1% in the data set with MDCK, 0.05% in data set [2] and 0.1% in data set [3]. Further, the Stability with Liver amounted to 68%.
As to `Cc1c(C(=O)NC2CCN(C(=O)C(F)(F)F)CC2)nn(-c2ccc(Cl)cc2Cl)c1-c1ccc(Cl)cc1`, the Ki at Cannabinoid receptor 1 [1] came to 1.9 nM; on Cannabinoid receptor 2, 1040 nM. In addition, the Ratio Ki in the data set listed under Homo sapiens was found to be 548. The values for the permeability (with MDCK; in [2]; in [3]) were below 1%, 0.2% and 0.4%, respectively. Also, in the data set on Liver, the Stability is recorded as 74%.
With `Cc1c(C(=O)NC2CCN(S(=O)(=O)c3ccccc3)CC2)nn(-c2ccc(Cl)cc2Cl)c1-c1ccc(Cl)cc1`, the Ki on Cannabinoid receptor 1 [1] was 43 nM; on Cannabinoid receptor 2, above 20000 nM. In addition, the permeability in the data set on MDCK is on record as below 1%; in data set [2], 0.1%; in [3], 0.03%. In the data set with Liver, the Stability is given as above 90%.

Source of the values: ChEMBL document CHEMBL3758084, “Pyrazole antagonists of the CB1 receptor with reduced brain penetration” (Bioorg Med Chem, 2016).
